# Results pooled from the literature.
# Organism: Candida albicans
# Effect on: microbial growth
# Method: broth dilution
Compound,strain,time,MIC
N=c1sc(C(=O)c2ccc(Nc3cnccn3)cc2)nn1-c1ccccc1,ATCC10231,,100 µg/mL
OC(Cn1cncn1)(Cn1cncn1)c1ccc(F)cc1F,SP3903,48 h,4 µM
CCn1c2ccccc2c2cc(CNC)ccc21,SN152,24 h,64 µg/mL
CC(=O)C1=NN(c2ccc([N+](=O)[O-])cc2)C(=C(C#N)C(=O)c2ccc(Nc3cnccn3)cc2)S1,ATCC10231,,6.25 µg/mL
C#CCOC(=O)ON=C1C=CC(=C(C#N)c2ccccc2)C=C1,ATCC10231,48 h,4 µg/mL
C[C@@H]1[C@H](O)[C@@H](C)/C=C/C=C/C=C/C=C/C=C/C=C/C=C/[C@H](O[C@@H]2O[C@H](C)[C@@H](O)[C@H](N)[C@@H]2O)C[C@@H]2O[C@](O)(C[C@@H](O)C[C@@H](O)[C@H](O)CC[C@@H](O)C[C@@H](O)CC(=O)O[C@H]1C)C[C@H](O)[C@H]2C(=O)O,SP3931,48 h,< 0.25 µM
CC(=O)ON=C1C=CC(=C(C#N)c2ccccc2)C=C1,ATCC10231,48 h,2 µg/mL
C/C(=N\C(=O)/N=C(\C)c1c(O)c2ccccc2oc1=O)c1c(O)c2ccccc2oc1=O,,48 h,31.2 µg/mL
Cc1ccc(N=Nc2c(N)nn3c(-c4ccc(Cl)cc4Cl)cc(-c4ccc(OCc5ccccc5)cc4)nc23)cc1,ATCC10231,,31.3 µg/mL
CC(=O)N1CCN(c2ccc(OCC3COC(Cn4ccnc4)(c4ccc(Cl)cc4Cl)O3)cc2)CC1 (centres unmarked),SP3931,48 h,2 µM
C/C(=N\C(=S)/N=C(\C)c1c(O)c2ccccc2oc1=O)c1c(O)c2ccccc2oc1=O,,48 h,3.9 µg/mL
CCON=C1C=CC(=C(C#N)c2ccccc2)C=C1,ATCC10231,48 h,256 µg/mL
C/C(=N\N=C(/C)c1c(O)c2ccccc2oc1=O)c1c(O)c2ccccc2oc1=O,,48 h,125 µg/mL
COc1ccc(N=Nc2c(N)nn3c(-c4ccc(Cl)cc4Cl)cc(-c4ccc(OCc5ccccc5)cc4)nc23)cc1,ATCC10231,,62.5 µg/mL
